Measured values pooled from the literature.
Protocols differ between the studies behind these lines.
Target: Cyclin-dependent kinase 3 (CDK3, Homo sapiens, UniProt Q00526)

`CN(C)c1ncc(F)c(-c2cnn3ncccc23)n1` has a remaining binding of 82% (binding; 1 µM).
The remaining binding of `CCN1CCN(Cc2ccc(C(=O)Nc3ccc(C)c(Oc4ccc5c(c4)CC(=O)N5)c3)cc2C(F)(F)F)CC1` is reported as 100% (binding, competition with immobilised ligand; 1 µM).
For `C[C@H](c1ccnc(Nc2nc3ccc(-c4cc(N(C)C)ncn4)cc3[nH]2)c1)N1CCN(C(=O)CC(F)(F)F)CC1`, the remaining binding was 100% (cell-free assay, competition with immobilised ligand; 0.1 µM).
For `CC1CCCN1c1nccc(-c2cnn3ncccc23)n1` (stereo not drawn), the remaining binding was 100% (binding; 1 µM).
With `Nc1ncc2c(n1)-c1c([nH]c3ccc(C#CC4CC4)cc13)CCCC2` the remaining binding was 77% (binding, competition with immobilised ligand; 1 µM).
For `O=C(c1ccc(Nc2nccc(-c3cc4ccccc4s3)n2)cc1)N1CCC(N2CCCC2)CC1`, the remaining binding was 98% (binding, competition with immobilised ligand; 1 µM).
The remaining binding of `CS(=O)(=O)c1cc(C2(NC(=O)c3cncc4c3cnn4-c3ccc(F)cc3)CC2)ccn1` is reported as 81% (cell-free assay, competition with immobilised ligand; 1 µM).
For `N#Cc1ccccc1CSc1nnc2c(n1)[nH]c1ccccc12`, the remaining binding was 100% (binding, competition with immobilised ligand; 10 µM).
For `O=C(NCCCN1CCOCC1)c1ccc(Nc2ncc(Cl)c(-c3ccc(Cl)s3)n2)cc1`, the remaining binding was 44% (binding, competition with immobilised ligand; 1 µM).
`Cc1cnn2ncc(-c3ccnc(N(C)C)n3)c2c1` gave a remaining binding of 86% (binding; 1 µM).
The remaining binding of `N#Cc1ccc(Nc2ccc3[nH]c(=O)[nH]c3c2)c(Cl)c1` is reported as 100% (cell-free assay, competition with immobilised ligand; 1 µM).
The remaining binding of `O=C(NCC1CCOCC1)c1n[nH]cc1NC(=O)c1c(F)cccc1F` is reported as 75% (binding, competition with immobilised ligand; 1 µM).
`C[C@@H]1CN(c2ccc3ncc(-c4ccc5[nH]nc(C6CC6)c5c4)n3n2)C[C@H](C)O1` gave a remaining binding of 90% (binding, competition with immobilised ligand; 0.5 µM).
With `CN(c1nccc(-c2cnn3ncccc23)n1)C1CC1` the remaining binding was 100% (binding; 1 µM).
The remaining binding of `CCCOc1ccc([C@@H]2[C@@H](C(=O)O)[C@H](c3ccc4c(c3)OCO4)CN2CC(=O)Nc2c(CC)cccc2CC)cc1` is reported as 100% (cell-free assay, competition with immobilised ligand; 1 µM).
With `COc1cnc(Nc2cccc(S(N)(=O)=O)c2)nc1N1CCN(c2ccccc2)CC1` the remaining binding was 100% (binding, competition with immobilised ligand; 1 µM).
The remaining binding of `CC(C)(C)c1ccc(-c2nc(CBr)nn2-c2cccc(O)c2)cc1` is reported as 100% (cell-free assay, competition with immobilised ligand; 10 µM).
`CC(=O)N1CCC(c2ccc(C(=O)NC3=NCCN3)cc2C(F)(F)F)CC1` gave a remaining binding of 100% (cell-free assay, competition with immobilised ligand; 1 µM).
`COc1ncc2cc3ccccc3nc2c1C#N` has a remaining binding of 100% (cell-free assay, competition with immobilised ligand; 5 µM).
For `C[C@@H](c1cccc(C#N)c1)n1cc(Cl)cc(C(N)=O)c1=N`, the remaining binding was 100% (cell-free assay, competition with immobilised ligand; 1 µM).
`C[C@H]1CCN(c2nccc(-c3cnn4ncccc34)n2)C1` has a remaining binding of 86% (binding; 1 µM).
